RGS4 act: potentiators or activators of RGS4 | HEK293 M3R/inducible RGS4, carbachol calcium flux Fluo4; active compounds read low | B-score at 10 µM | 310,000 compounds, 0.92% hits | AID 463111;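 active = B-score of the integrated calcium signal more than 4 SD below the library mean, with starting fluorescence not abnormally high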;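 note: negative B-score means reduced calcium response which marks RGS4 activation or potentiation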
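System: HEK293 FlpIn-TREx cells, stable M3R, doxycycline-inducible RGS4. Timing: overnight RGS4 induction, 30 min dye load 37 °C, 20 min compound RT. Also added: carbachol, ECmax concentration. Measured by: Fluo4 fluorescence kinetic imaging of calcium. Evaluation: integrated calcium ratio converted to B score.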
RGS4 block: human RGS4 inhibition; HEK293 M3R/RGS4 inducible, Fluo-4 calcium flux; active compounds read high; triggered by carbachol at its EC20; B-score at 10 µM; 310,000 compounds, 0.45% hits;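 active = B-score, a plate-corrected calcium signal, over three deviations above library mean, with baseline fluorescence within five deviations of library mean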;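 note: RGS4 expression induced by doxycycline in cells with stable M3 receptor; B-score is computed from the integrated fluorescence ratio over baseline after carbachol; higher B-score means a larger calcium signal and so more RGS4 inhibition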
Target sequence (P49798 whole entry, looked up): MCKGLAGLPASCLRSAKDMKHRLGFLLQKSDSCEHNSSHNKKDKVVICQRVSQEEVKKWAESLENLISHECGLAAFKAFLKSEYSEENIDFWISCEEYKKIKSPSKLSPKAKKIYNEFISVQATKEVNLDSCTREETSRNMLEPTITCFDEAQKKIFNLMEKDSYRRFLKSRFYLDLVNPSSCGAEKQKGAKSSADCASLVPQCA
KCC2 mod: modulates chloride dependent transport by human KCC2; Q9H2X9; KCC2 cells, thallium flux FluoZin-2 fluorescence; B-score of Tl+ flux slope (higher = more flux/activation; lower = inhibition) at 10 µM; 190,000 compounds, 2.2% hits; AID 1456;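 active = thallium flux slope and its plate-corrected score both differing from the plate sample mean at a set confidence after two filtering rounds, in either direction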;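 note: slope of fluorescence scaled to starting intensity during 10 to 20 s after thallium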
MrgX1 antagonist: human MrgX1 receptor antagonism, primary screen; MRGX1-HEK293 calcium flux, Fluo-4, BAM8-22 antagonism; active compounds read low; B-score at 10 µM; 310,000 compounds, 1.3% hits; AID 588676;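 active = calcium-response B-score plate-corrected more than 3 library SD below zero, starting fluorescence within 5 deviations, no agonist response on first addition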;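 note: peak minus trough fluorescence over baseline after final BAM8-22 challenge near maximal dose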
Target sequence (Q96LB2 whole entry, looked up): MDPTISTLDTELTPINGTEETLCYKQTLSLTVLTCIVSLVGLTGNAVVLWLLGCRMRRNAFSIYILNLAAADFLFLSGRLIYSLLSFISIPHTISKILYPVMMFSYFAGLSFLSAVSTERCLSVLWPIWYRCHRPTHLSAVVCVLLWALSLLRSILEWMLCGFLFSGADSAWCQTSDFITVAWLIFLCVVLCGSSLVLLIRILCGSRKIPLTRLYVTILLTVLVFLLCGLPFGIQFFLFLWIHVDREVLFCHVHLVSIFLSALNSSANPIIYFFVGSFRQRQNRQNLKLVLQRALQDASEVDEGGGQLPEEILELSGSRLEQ
MrgX1 allo act: allosterically activates human MrgX1 receptor signaling; B-score at 10 µM; MrgX1-HEK293, Fluo-4 calcium flux, FDSS; active compounds read high; 310,000 compounds, 0.63% hits; Q96LB2;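 active = plate-corrected calcium response at least 3 library SD above typical, normal starting fluorescence, not activating the receptor alone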;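 note: compound read alongside a low EC10 to EC30 dose of BAM8-22 agonist; peak minus trough fluorescence over baseline measured at the second addition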
MrgX1 ag: activates human MrgX1 receptor signaling; Q96LB2; MrgX1-HEK293 cells, Fluo-4 calcium fluorescence, agonist mode; active compounds read high; B-score at 10 µM; 310,000 compounds, 0.44% hits; AID 588627;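 active = calcium response B-score plate-corrected fluorescence ratio at least 3 library SD, with starting fluorescence B-score inside 5 SD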
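System: HEK293 cells stably expressing human MrgX1 receptor; Dosing: test compound in the initial addition of three; Schedule: overnight plating, then 30 min 37 °C plus 30 min room-temperature dye loading; Detection: kinetic calcium dye fluorescence, Fluo-4 NW; Controls: per-plate positive and negative controls for Z′ factor.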
KCC2 secondary: KCC2 (human) modulation, secondary assay; shares compounds with KCC2 mod; HEK293-KCC2, thallium flux, FluoZin2 fluorescence; active compounds read high; normalised thallium flux (F/F0 slope) at 10 µM; 3,700 compounds, 15% hits; AID 1713;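 active = thallium flux slope above the same plate's solvent-only control mean plus 3 SD; inconclusive = the two replicate wells disagree; inactive = no significant difference from solvent-only control wells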
KCC2 bumet counter: bumetanide-insensitive thallium flux in KCC2 cells with ouabain, counter-screen. normalized thallium flux at 10 µM. 3,700 compounds, 49% hits. shares compounds with KCC2 mod. HEK293-KCC2 + bumetanide/ouabain, thallium flux FluoZin2; active compounds read high;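 active = thallium entry rate above the same plate's blocked-transporter control wells by more than 3 SD; inconclusive = the two repeat wells disagree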;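 note: raw slope of fluorescence over initial fluorescence between 10 and 20 s after thallium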
KCC2 sec2: confirmation of human KCC2 transport modulators; shares compounds with KCC2 mod; HEK293-KCC2, thallium flux FluoZin2 fluorescence; actives lie on both sides; F/F0 rise rate, 10–20 s post-thallium; normalized thallium flux at 10 µM; 3,700 compounds, 23% hits;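 active = thallium flux slope more than 3 SD above or below the plate's solvent-only control mean, mostly below; inconclusive = the two repeat wells disagreed; inactive = no significant shift from solvent-only controls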
HEK293 Tl flux: counter-screen for KCC2 modulators: effect in parental HEK293 cells; shares compounds with KCC2 mod; thallium flux FluoZin2, ouabain; baseline-ratio fluorescence slope, 10–20 s after thallium; thallium flux rate (normalised fluorescence) at 10 µM; 3,700 compounds, 46% hits; AID 1716;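 active = thallium flux rate significantly above the same plate's solvent-only control wells, beyond their mean plus 3 SD; inconclusive = the two replicate wells gave conflicting results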
KCC2 retest ouab: KCC2 (human) modulation, ouabain retest | shares compounds with KCC2 mod | HEK293-KCC2, thallium flux FluoZin2 fluorescence; bidirectional: low = inhibitor, high = activator | raw Tl+ flux slope (below DMSO = inhibition, above = activation) at 10 µM | 3,700 compounds, 48% hits;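 active = thallium flux slope beyond 3 SD from same-plate DMSO control mean in most replicates, usually higher, sometimes lower; inconclusive = repeat tests gave conflicting results; inactive = no significant difference from controls in most replicates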;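 note: slope of initial-normalized fluorescence between seconds 10 and 20 after thallium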
HEK counter2: acts in parental HEK cells, second KCC2 counter-screen; shares compounds with KCC2 mod; HEK293 parental, thallium flux FluoZin-2 fluorescence slope; thallium flux slope at 10 µM; 3,700 compounds, 33% hits;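 active = thallium flux slope above the same plate's solvent-control mean plus 3 SD in both duplicate wells; inconclusive = duplicate wells that disagreed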;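 note: run without ouabain in cells lacking the KCC2 cotransporter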
RGS4 block valid: validation of RGS4 inhibitors; AID 492999; HEK293 M3R/RGS4, carbachol calcium Fluo-4 fluorescence; carbachol added at its EC20; 0 = buffer wells, 100 = carbachol control; calcium response, % at 10 µM; 1,700 compounds, 65% hits; shares compounds with RGS4 block;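 active = duplicate-averaged calcium response above the buffer-only control mean plus 5 SD of those controls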;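 note: integrated fluorescence ratio F max minus min over baseline F0; higher response in RGS4-induced cells means RGS4 inhibition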
RGS4 uninduced: counter-screen for RGS4 inhibitors: effect in non-induced cells; shares compounds with RGS4 block; HEK293 M3R non-induced, carbachol calcium Fluo-4; submaximal (EC20) carbachol stimulus; buffer wells 0%, carbachol control wells 100%; activity (percent), % at 10 µM; 1,900 compounds, 20% hits; AID 493000; call rule not given here;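 note: RGS4 induction absent so cells express M3R without RGS4; higher means more calcium signal and flags a non-specific hit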
RGS4 inh ctr2: second RGS4 inhibitor counter-screen in uninduced cells lacking carbachol; shares compounds with RGS4 block; HEK293 M3R/RGS4 non-induced, Fluo-4 calcium, no carbachol; normalised: buffer wells 0%, carbachol wells 100%; calcium response (agonist-mode artifact), % at 10 µM; 1,900 compounds, 22% hits;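 active = duplicate-averaged calcium rise in uninduced cells above buffer wells' mean plus 5 SD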
Each line names hits and unclear results; the compound was inactive in the other large screens (follow-up assays come after a bar, where shown). Most compounds without a hit are left out; they make up all but 4.7% or so of the library.

Oc1ccc(-c2csc(-c3ccccc3)n2)cc1O	RGS4 block 5.83, KCC2 mod -4.4 | KCC2 secondary inactive | KCC2 bumet counter inconclusive | KCC2 sec2 inactive | HEK293 Tl flux inactive | KCC2 retest ouab 0.0211 | HEK counter2 inactive | RGS4 block valid 23.5% | RGS4 uninduced inactive | RGS4 inh ctr2 inactive
CC(OC(=O)CNC(=O)c1ccc(Cl)cc1)C(=O)NC1CCCCC1C (centres undefined)	none (no result: KCC2 mod)
CC(=O)c1ccc(-n2c(=O)[nH]c(=O)c3c(N)c(C(=O)c4ccc(Cl)cc4)sc32)cc1	none | RGS4 uninduced inactive | RGS4 inh ctr2 inactive
C=CCn1nc([N+](=O)[O-])nc1Sc1cccc2cccnc12	RGS4 block 6.15, KCC2 mod 11.8 | KCC2 secondary 0.0146 | KCC2 bumet counter 0.0602 | KCC2 sec2 inactive | HEK293 Tl flux 0.0183 | KCC2 retest ouab 0.0363 | HEK counter2 0.0112 | RGS4 block valid 30.5% | RGS4 uninduced inactive | RGS4 inh ctr2 inactive
CCOC(=O)C1(CCOc2ccccc2)CCN(Cc2nccn2CC)CC1	none
Oc1[nH]c2ccc(Br)cc2c1N=NC(=S)Nc1ccc(F)cc1	RGS4 block 7.28, KCC2 mod 24.8 | KCC2 secondary inactive | KCC2 bumet counter 0.0331 | KCC2 sec2 inconclusive | HEK293 Tl flux 0.0149 | KCC2 retest ouab 0.0307 | HEK counter2 0.0185 | RGS4 block valid 11.5% | RGS4 uninduced inactive | RGS4 inh ctr2 inactive
CC(C)N1C(=O)S/C(=C/c2ccccc2OCc2ccc(C(=O)O)cc2)C1=O	KCC2 mod -4.69 | KCC2 secondary inactive | KCC2 bumet counter inactive | KCC2 sec2 0.0244 | HEK293 Tl flux inactive | KCC2 retest ouab 0.0137 | HEK counter2 inactive | RGS4 block valid inactive | RGS4 uninduced inactive | RGS4 inh ctr2 inactive
CCOC(=O)[C@@H]1[C@H]2COc3ccccc3[C@@H]2N2C(=O)N(c3ccc(F)cc3)C(=O)[C@]12C	none (no result: KCC2 mod) | RGS4 block valid inactive | RGS4 uninduced inactive | RGS4 inh ctr2 inactive

Bioassay records as filed in PubChem BioAssay.
